Laboratory results from ChEMBL document CHEMBL3792373, “Anti-methicillin resistant Staphylococcus aureus activity, synergism with oxacillin and molecular docking studies of metronidazole-triazole hybrids” (Eur J Med Chem, 2016).
Converted amounts (≈) assume the structure as drawn.

Legend:
[1] = Cytotoxicity against human THP1 cells upto 50 uM treated 3 times per week for 14 days by MTT assay; assay type: cell-based; details: thp-1, 336 h
Staphylococcus aureus [2] = assay: Bactericidal activity against methicillin-resistant Staphylococcus aureus isolate 1a assessed as reduction in colony counts at 32 ug/ml after 4 hrs by pour plate method (reference value: 6.14 +/- 0.456 log10CFU/ml); assay type: functional
Staphylococcus aureus [3] = assay: Bactericidal activity against methicillin-resistant Staphylococcus aureus isolate 1a assessed as reduction in colony counts at 32 ug/ml after 8 hrs by pour plate method (reference value: 8.30 +/- 0.442 log10CFU/ml); assay type: functional
Staphylococcus aureus [4] = assay: Bactericidal activity against methicillin-resistant Staphylococcus aureus isolate 1a assessed as reduction in colony counts at 32 ug/ml after 12 hrs by pour plate method (reference value: 10.12 +/- 0.428 log10CFU/ml); assay type: functional
Staphylococcus aureus [5] = assay: Bactericidal activity against methicillin-resistant Staphylococcus aureus isolate 1a assessed as reduction in colony counts at 32 ug/ml after 16 hrs by pour plate method (reference value: 12.50 +/- 0.291 log10CFU/ml); assay type: functional
Staphylococcus aureus [6] = assay: Bactericidal activity against methicillin-resistant Staphylococcus aureus isolate 1a assessed as reduction in colony counts at 32 ug/ml after 20 hrs by pour plate method (reference value: 12.73 +/- 0.223 log10CFU/ml); assay type: functional
Staphylococcus aureus [7] = assay: Bactericidal activity against methicillin-resistant Staphylococcus aureus isolate 1a assessed as reduction in colony counts at 32 ug/ml after 24 hrs by pour plate method (reference value: 12.64 +/- 0.224 log10CFU/ml); assay type: functional
Staphylococcus aureus [8] = assay: Antimicrobial activity against methicillin-resistant Staphylococcus aureus isolate 2a after 24 hrs by agar plate dilution method; assay type: functional
How it was run: (§1)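 Clinical MRSA isolates from axilla/nasal swabs, identified by mannitol salt agar, Gram stain and coagulase test. Agar plate dilution with compound series 0.03–128 µg/mL. Inoculum suspended in water to McFarland 0.5. Incubation 24 h at 37 °C. MIC read as the lowest level without white growth spots. Dilution series quality-controlled with S. aureus NCTC 6571.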

Staphylococcus aureus [9] = assay: Antimicrobial activity against methicillin-resistant Staphylococcus aureus isolate 1a after 24 hrs by agar plate dilution method; assay type: functional; how it was run: as §1
Staphylococcus aureus [10] = assay: Antimicrobial activity against methicillin-resistant Staphylococcus aureus isolate 3a after 24 hrs by agar plate dilution method; assay type: functional; how it was run: as §1
Staphylococcus aureus [11] = assay: Antimicrobial activity against methicillin-resistant Staphylococcus aureus isolate 4a after 24 hrs by agar plate dilution method; assay type: functional; how it was run: as §1
Staphylococcus aureus [12] = assay: Antimicrobial activity against methicillin-resistant Staphylococcus aureus isolate 5a after 24 hrs by agar plate dilution method; assay type: functional
How it was run: (§2)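 Clinical MRSA isolates, from axilla/nasal swabs and identified by mannitol salt agar, Gram stain and coagulase test. […] Inoculum adjusted to McFarland 0.5 in water. Plates incubated 24 h at 37 °C and scored for growth spots. Dilution series quality-controlled with S. aureus NCTC 6571. Combination lines used a 1:1 mixture with oxacillin.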

Staphylococcus aureus [13] = assay: Antimicrobial activity against methicillin-resistant Staphylococcus aureus isolate 6a after 24 hrs by agar plate dilution method; assay type: functional; how it was run: as §2
Staphylococcus aureus [14] = assay: Antimicrobial activity against methicillin-resistant Staphylococcus aureus isolate 7a after 24 hrs by agar plate dilution method; assay type: functional; how it was run: as §2
Staphylococcus aureus [15] = assay: Antimicrobial activity against methicillin-resistant Staphylococcus aureus isolate 8a after 24 hrs by agar plate dilution method; assay type: functional; how it was run: as §2
Staphylococcus aureus [16] = assay: Antimicrobial activity against methicillin-resistant Staphylococcus aureus isolate 9a after 24 hrs by agar plate dilution method; assay type: functional; how it was run: as §2
Staphylococcus aureus [17] = assay: Antimicrobial activity against methicillin-resistant Staphylococcus aureus isolate 10a after 24 hrs by agar plate dilution method; assay type: functional; how it was run: as §1
Staphylococcus aureus [18] = assay: Antimicrobial activity against methicillin-resistant Staphylococcus aureus isolate 11a after 24 hrs by agar plate dilution method; assay type: functional; how it was run: as §1
Staphylococcus aureus [19] = assay: Antimicrobial activity against methicillin-resistant Staphylococcus aureus isolate 12a after 24 hrs by agar plate dilution method; assay type: functional; how it was run: as §1
Staphylococcus aureus [20] = assay: Antimicrobial activity against methicillin-resistant Staphylococcus aureus isolate 13a after 24 hrs by agar plate dilution method; assay type: functional; how it was run: as §1
Staphylococcus aureus [21] = assay: Antimicrobial activity against methicillin-resistant Staphylococcus aureus isolate 14a after 24 hrs by agar plate dilution method; assay type: functional; how it was run: as §1
Staphylococcus aureus [22] = assay: Antimicrobial activity against methicillin-resistant Staphylococcus aureus isolate 15a after 24 hrs by agar plate dilution method; assay type: functional; how it was run: as §1
Staphylococcus aureus [23] = assay: Antimicrobial activity against methicillin-resistant Staphylococcus aureus isolate 16a after 24 hrs by agar plate dilution method; assay type: functional; how it was run: as §1
Staphylococcus aureus [24] = assay: Antimicrobial activity against methicillin-resistant Staphylococcus aureus isolate 17a after 24 hrs by agar plate dilution method; assay type: functional; how it was run: as §1
Staphylococcus aureus [25] = assay: Antimicrobial activity against methicillin-resistant Staphylococcus aureus isolate 18a after 24 hrs by agar plate dilution method; assay type: functional; how it was run: as §1
Staphylococcus aureus [26] = assay: Antimicrobial activity against methicillin-resistant Staphylococcus aureus isolate 19a after 24 hrs by agar plate dilution method; assay type: functional; how it was run: as §1
Staphylococcus aureus [27] = assay: Antimicrobial activity against methicillin-resistant Staphylococcus aureus isolate 20a after 24 hrs by agar plate dilution method; assay type: functional; how it was run: as §1
Staphylococcus aureus [28] = assay: Antimicrobial activity against methicillin-resistant Staphylococcus aureus isolate 21a after 24 hrs by agar plate dilution method; assay type: functional; how it was run: as §1
Staphylococcus aureus [29] = assay: Antimicrobial activity against methicillin-resistant Staphylococcus aureus isolate 22a after 24 hrs by agar plate dilution method; assay type: functional; how it was run: as §1
Staphylococcus aureus [30] = assay: Antimicrobial activity against methicillin-resistant Staphylococcus aureus isolate 23a after 24 hrs by agar plate dilution method; assay type: functional; how it was run: as §1
Staphylococcus aureus [31] = assay: Antimicrobial activity against methicillin-resistant Staphylococcus aureus isolate 24a after 24 hrs by agar plate dilution method; assay type: functional; how it was run: as §1
Staphylococcus aureus [32] = assay: Antimicrobial activity against methicillin-resistant Staphylococcus aureus isolate 25a after 24 hrs by agar plate dilution method; assay type: functional; how it was run: as §1
Staphylococcus aureus [33] = assay: Antimicrobial activity against methicillin-resistant Staphylococcus aureus isolate 26a after 24 hrs by agar plate dilution method; assay type: functional; how it was run: as §1
Staphylococcus aureus [34] = assay: Antimicrobial activity against methicillin-resistant Staphylococcus aureus isolate 27a after 24 hrs by agar plate dilution method; assay type: functional; how it was run: as §1
Staphylococcus aureus [35] = assay: Antimicrobial activity against methicillin-resistant Staphylococcus aureus isolate 28a after 24 hrs by agar plate dilution method; assay type: functional; how it was run: as §1
Staphylococcus aureus [36] = assay: Antimicrobial activity against methicillin-resistant Staphylococcus aureus isolate 29a after 24 hrs by agar plate dilution method; assay type: functional; how it was run: as §1
Staphylococcus aureus [37] = assay: Antimicrobial activity against methicillin-resistant Staphylococcus aureus isolate 30a after 24 hrs by agar plate dilution method; assay type: functional; how it was run: as §1

## Cc1ncc([N+](=O)[O-])n1CCn1cc(COc2ccc(C(C)C)cc2)nn1
[1]
  Activity: Non-toxic

## Cc1ncc([N+](=O)[O-])n1CCn1cc(CNc2ccccc2)nn1
[1]
  Activity: Non-toxic

## Cc1ncc([N+](=O)[O-])n1CCn1cc(CNc2ccccn2)nn1
[1]
  Activity: Non-toxic

## Cc1ncc([N+](=O)[O-])n1CCn1cc(COc2cccc3ccccc23)nn1
[1]
  Activity: Non-toxic

## Cc1onc(-c2ccccc2)c1C(=O)N[C@@H]1C(=O)N2[C@@H]1SC(C)(C)[C@@H]2C(=O)O [OXACILLIN]
Staphylococcus aureus [2]
  Activity: 6.05 log10CFU/ml
Staphylococcus aureus [3]
  Activity: 7.62 log10CFU/ml
Staphylococcus aureus [4]
  Activity: 8.35 log10CFU/ml
Staphylococcus aureus [5]
  Activity: 11.2 log10CFU/ml
Staphylococcus aureus [6]
  Activity: 11.95 log10CFU/ml
Staphylococcus aureus [7]
  Activity: 12.34 log10CFU/ml
Staphylococcus aureus [8]
  MIC: > 128 µg/mL
Staphylococcus aureus [9]
  MIC: > 128 µg/mL
Staphylococcus aureus [10]
  MIC: > 128 µg/mL
Staphylococcus aureus [11]
  MIC: > 128 µg/mL
Staphylococcus aureus [12]
  MIC: > 128 µg/mL
Staphylococcus aureus [13]
  MIC: > 128 µg/mL
Staphylococcus aureus [14]
  MIC: > 128 µg/mL
Staphylococcus aureus [15]
  MIC: > 128 µg/mL
Staphylococcus aureus [16]
  MIC: > 128 µg/mL
Staphylococcus aureus [17]
  MIC: > 128 µg/mL
Staphylococcus aureus [18]
  MIC: > 128 µg/mL
Staphylococcus aureus [19]
  MIC: > 128 µg/mL
Staphylococcus aureus [20]
  MIC: > 128 µg/mL
Staphylococcus aureus [21]
  MIC: > 128 µg/mL
Staphylococcus aureus [22]
  MIC: > 128 µg/mL
Staphylococcus aureus [23]
  MIC: > 128 µg/mL
Staphylococcus aureus [24]
  MIC: > 128 µg/mL
Staphylococcus aureus [25]
  MIC: > 128 µg/mL
Staphylococcus aureus [26]
  MIC: > 128 µg/mL
Staphylococcus aureus [27]
  MIC: > 128 µg/mL
Staphylococcus aureus [28]
  MIC: 64 µg/mL (≈ 159 µM)
Staphylococcus aureus [29]
  MIC: 32 µg/mL (≈ 79.7 µM)
Staphylococcus aureus [30]
  MIC: 64 µg/mL (≈ 159 µM)
Staphylococcus aureus [31]
  MIC: 16 µg/mL (≈ 39.9 µM)
Staphylococcus aureus [32]
  MIC: 64 µg/mL (≈ 159 µM)
Staphylococcus aureus [33]
  MIC: 32 µg/mL (≈ 79.7 µM)
Staphylococcus aureus [34]
  MIC: 32 µg/mL (≈ 79.7 µM)
Staphylococcus aureus [35]
  MIC: 128 µg/mL (≈ 319 µM)
Staphylococcus aureus [36]
  MIC: 32 µg/mL (≈ 79.7 µM)
Staphylococcus aureus [37]
  MIC: 64 µg/mL (≈ 159 µM)

## Cc1ncc([N+](=O)[O-])n1CCn1cc([Si](C)(C)C)nn1
[1]
  Activity: Non-toxic

## Cc1ncc([N+](=O)[O-])n1CCn1cc(CNc2cccc(Cl)c2Cl)nn1
[1]
  Activity: Non-toxic

## CCCc1cn(CCn2c([N+](=O)[O-])cnc2C)nn1
[1]
  Activity: Non-toxic

## Cc1ncc([N+](=O)[O-])n1CCn1cc(COC2CCCCO2)nn1 (stereo unspecified)
[1]
  Activity: Non-toxic

## Cc1ncc([N+](=O)[O-])n1CCn1cc(CNCCc2ccccc2)nn1
[1]
  Activity: Non-toxic

## Cc1ncc([N+](=O)[O-])n1CCn1cc(CNc2ccc(Br)cc2)nn1
[1]
  Activity: Non-toxic

## CCC(=O)OCc1cn(CCn2c([N+](=O)[O-])cnc2C)nn1
[1]
  Activity: Non-toxic

## Cc1ncc([N+](=O)[O-])n1CCn1cc(COc2c(C(C)(C)C)cc(C(C)(C)C)cc2C(C)(C)C)nn1
[1]
  Activity: Non-toxic

## Cc1ncc([N+](=O)[O-])n1CCO [METRONIDAZOLE]
Staphylococcus aureus [2]
  Activity: 5.91 log10CFU/ml
Staphylococcus aureus [3]
  Activity: 6.45 log10CFU/ml
Staphylococcus aureus [4]
  Activity: 8.01 log10CFU/ml
Staphylococcus aureus [5]
  Activity: 8.25 log10CFU/ml
Staphylococcus aureus [6]
  Activity: 8.14 log10CFU/ml
Staphylococcus aureus [7]
  Activity: 8.3 log10CFU/ml

## Cc1ncc([N+](=O)[O-])n1CCn1cc(COc2ccccc2C=O)nn1
[1]
  Activity: Non-toxic

## Cc1ccc(OCc2cn(CCn3c([N+](=O)[O-])cnc3C)nn2)cc1
[1]
  Activity: Non-toxic

## Cc1ncc([N+](=O)[O-])n1CCn1cc(CBr)nn1
[1]
  Activity: Non-toxic

## Cc1ncc([N+](=O)[O-])n1CCn1cc(COCc2ccccc2)nn1
[1]
  Activity: Non-toxic

## Cc1ncc([N+](=O)[O-])n1CCn1cc(CNc2cc(Cl)c(Cl)cc2Cl)nn1
[1]
  Activity: Non-toxic

## Cc1ncc([N+](=O)[O-])n1CCn1cc(COc2ccccc2)nn1
[1]
  Activity: Non-toxic

## Cc1ncc([N+](=O)[O-])n1CCn1cc(CNc2cccc(F)c2)nn1
[1]
  Activity: Non-toxic

## Cc1ncc([N+](=O)[O-])n1CCn1cc(CNc2ccc(F)cc2)nn1
[1]
  Activity: Non-toxic

## Cc1ncc([N+](=O)[O-])n1CCn1cc(COc2ccc(Cl)cc2Cl)nn1
[1]
  Activity: Non-toxic

## Cc1ncc([N+](=O)[O-])n1CCn1cc(CNc2ccccc2Cl)nn1
[1]
  Activity: Non-toxic

## Cc1ncc([N+](=O)[O-])n1CCn1cc(C2(O)CCCCC2)nn1
[1]
  Activity: Non-toxic

## Cc1ccccc1NCc1cn(CCn2c([N+](=O)[O-])cnc2C)nn1
[1]
  Activity: Non-toxic

## Cc1ncc([N+](=O)[O-])n1CCn1cc(COc2ccccc2Cl)nn1
[1]
  Activity: Non-toxic

## COc1cc(NCc2cn(CCn3c([N+](=O)[O-])cnc3C)nn2)cc(OC)c1
[1]
  Activity: Non-toxic

## Cc1ncc([N+](=O)[O-])n1CCn1cc(COc2ccc([N+](=O)[O-])cc2)nn1
[1]
  Activity: Non-toxic

## Cc1ccccc1OCc1cn(CCn2c([N+](=O)[O-])cnc2C)nn1
[1]
  Activity: Non-toxic

## Cc1ncc([N+](=O)[O-])n1CCn1cc(COc2ccc(C(C)(C)C)cc2)nn1
[1]
  Activity: Non-toxic

## Cc1ncc([N+](=O)[O-])n1CCn1cc(CNc2cccc(Cl)c2)nn1
[1]
  Activity: Non-toxic

## Cc1ncc([N+](=O)[O-])n1CCn1cc(-c2ccccc2)nn1
[1]
  Activity: Non-toxic

## Cc1ncc([N+](=O)[O-])n1CCn1cc(CNc2ccccc2F)nn1
[1]
  Activity: Non-toxic

## Cc1cccc(OCc2cn(CCn3c([N+](=O)[O-])cnc3C)nn2)c1C
[1]
  Activity: Non-toxic

## Cc1ncc([N+](=O)[O-])n1CCn1cc(COc2ccc(C=O)cc2)nn1
[1]
  Activity: Non-toxic
